Experimental data from ChEMBL document CHEMBL1949580, “Multi-component synthesis and in vitro and in vivo anticancer activity of novel arylmethylene bis-isoxazolo[4,5-b]pyridine-N-oxides” (Eur J Med Chem, 2012).
In brackets after ≈: the same amount, converted by molar mass.

Tests used:
MCF7 = test: Cytotoxicity against human MCF7 cells after 48 hrs by MTT assay; format: functional, cell-based; settings: MCF7, 48 h
Procedure, shortened: (§1)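 Cells in medium with 10% FBS, 5% CO₂, 37 °C, seeded from a 1 × 10⁵ cells/mL suspension. Test solutions from DMSO stocks (final <1% DMSO) added after 24 h. Exposure 48 h, then MTT 2.5 mg/mL for 2 h, formazan dissolved in DMSO, read at 490 nm. IC₅₀ is 50% OD reduction versus untreated, from dose-response curves. Mean of three independent determinations.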

[1] = Cytotoxicity against […] after 48 hrs by MTT assay; format: functional, cell-based; settings: Mus musculus, Ehrlich; procedure, shortened: as §1
HeLa = test: Cytotoxicity against human HeLa cells after 48 hrs by MTT assay; format: functional, cell-based; procedure, shortened: as §1
[2] = Antitumor activity against […] xenografted in Swiss albino mouse liquid tumor model assessed as change in body weight at 5 mg/kg, ip qd for 9 days measured after 14 days (reference value: 12.2 +/- 0.75 g); format: functional, Ehrlich; settings: route intraperitoneal
Procedure, shortened: (§2)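 EAC cells (0.2 mL of 2 × 10⁶ cells/mouse) injected ip on day 0. Daily ip dosing began 24 h later. Ten mice per group. Tumor volume, packed cell volume and viable tumor cell count read by Trypan blue method, alongside body weight. Values are mean ± SEM versus tumor control. Cisplatin 5 mg/kg served as the positive control.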

[3] = Anticancer activity against […] xenografted in Swiss albino mouse liquid tumor model assessed as tumor volume at 10 mg/kg, ip qd for 9 days measured after 14 days (reference value: 12.1 +/- 0.89 mL); format: functional, Ehrlich; settings: route intraperitoneal; procedure, shortened: as §2
Mus musculus [4] = test: Toxicity in human EAC cells xenografted Swiss albino mouse liquid tumor model assessed as change in lymphocyte cell count at 10 mg/kg, ip qd for 9 days (reference value: 23 +/- 0.567 %); format: organism-based, Ehrlich; parameters: dose 10 mg/kg, route intraperitoneal; settings: in vivo, 216 h
Mus musculus [5] = test: Toxicity in […] xenografted Swiss albino mouse liquid tumor model assessed as change WBC cell count at 10 mg/kg, ip qd for 9 days (reference value: 20.6 +/- 0.545 10^3/mm3); format: organism-based, Ehrlich; parameters: dose 10 mg/kg, route intraperitoneal; settings: in vivo, 216 h
Mus musculus [6] = test: Toxicity in […] xenografted Swiss albino mouse liquid tumor model assessed as change hemoglobin level at 10 mg/kg, ip qd for 9 days (reference value: 5.75 +/- 0.655 mg); format: organism-based, Ehrlich; parameters: dose 10 mg/kg, route intraperitoneal; settings: in vivo, 216 h
[7] = Anticancer activity against […] xenografted in Swiss albino mouse liquid tumor model assessed as packed cell volume at 5 mg/kg, ip qd for 9 days measured after 14 days by trypan blue staining (reference value: 2.75 +/- 0.49 mm); format: functional, Ehrlich; settings: route intraperitoneal; procedure, shortened: as §2
[8] = Anticancer activity against […] xenografted in Swiss albino mouse liquid tumor model assessed as increase in host lifespan at 5 mg/kg, ip qd for 9 days measured after 14 days; format: functional, Ehrlich; settings: route intraperitoneal
[9] = Anticancer activity against […] xenografted in Swiss albino mouse liquid tumor model assessed as increase in host lifespan at 10 mg/kg, ip qd for 9 days measured after 14 days; format: functional, Ehrlich; settings: route intraperitoneal
[10] = Antitumor activity against […] xenografted in Swiss albino mouse liquid tumor model assessed as change in body weight at 10 mg/kg, ip qd for 9 days measured after 14 days (reference value: 12.2 +/- 0.75 g); format: functional, Ehrlich; settings: route intraperitoneal; procedure, shortened: as §2
[11] = Anticancer activity against […] xenografted in Swiss albino mouse liquid tumor model assessed as host survival at 5 mg/kg, ip qd for 9 days (reference value: 13.7 +/- 0.03 days); format: functional, Ehrlich; settings: route intraperitoneal
Mus musculus [12] = test: Toxicity in […] xenografted Swiss albino mouse liquid tumor model assessed as change in monocytes cell count at 5 mg/kg, ip qd for 9 days (reference value: 2.4 +/- 0.12 %); format: organism-based, Ehrlich; parameters: dose 5 mg/kg, route intraperitoneal; settings: in vivo, 216 h
Mus musculus [13] = test: Toxicity in human EAC cells xenografted Swiss albino mouse liquid tumor model assessed as change hemoglobin level at 5 mg/kg, ip qd for 9 days (reference value: 5.75 +/- 0.655 mg); format: organism-based, Ehrlich; parameters: dose 5 mg/kg, route intraperitoneal; settings: in vivo, 216 h
Mus musculus [14] = test: Toxicity in human EAC cells xenografted Swiss albino mouse liquid tumor model assessed as change in RBC cell count at 5 mg/kg, ip qd for 9 days (reference value: 2.74 +/- 0.081 million/mm3); format: organism-based, Ehrlich; parameters: dose 5 mg/kg, route intraperitoneal; settings: in vivo, 216 h
[15] = Anticancer activity against […] xenografted in Swiss albino mouse liquid tumor model assessed as host survival at 10 mg/kg, ip qd for 9 days (reference value: 13.7 +/- 0.03 days); format: functional, Ehrlich; settings: route intraperitoneal
Mus musculus [16] = test: Toxicity in human EAC cells xenografted Swiss albino mouse liquid tumor model assessed as change in lymphocyte cell count at 5 mg/kg, ip qd for 9 days (reference value: 23 +/- 0.567 %); format: organism-based, Ehrlich; parameters: dose 5 mg/kg, route intraperitoneal; settings: in vivo, 216 h
[17] = Anticancer activity against […] xenografted in Swiss albino mouse liquid tumor model assessed as viable tumor cells per 10^7 cells at 5 mg/kg, ip qd for 9 days measured after 14 days by trypan blue staining (reference value: 6.39 +/- 0.51 10^7/mL); format: functional, Ehrlich; settings: route intraperitoneal; procedure, shortened: as §2
Mus musculus [18] = test: Toxicity in […] xenografted Swiss albino mouse liquid tumor model assessed as change WBC cell count at 5 mg/kg, ip qd for 9 days (reference value: 20.6 +/- 0.545 10^3/mm3); format: organism-based, Ehrlich; parameters: dose 5 mg/kg, route intraperitoneal; settings: in vivo, 216 h
Mus musculus [19] = test: Toxicity in human EAC cells xenografted Swiss albino mouse liquid tumor model assessed as change in RBC cell count at 10 mg/kg, ip qd for 9 days (reference value: 2.74 +/- 0.081 million/mm3); format: organism-based, Ehrlich; parameters: dose 10 mg/kg, route intraperitoneal; settings: in vivo, 216 h
Mus musculus [20] = test: Toxicity in human EAC cells xenografted Swiss albino mouse liquid tumor model assessed as change in neutrophil cell count at 10 mg/kg, ip qd for 9 days (reference value: 73 +/- 1.25 %); format: organism-based, Ehrlich; parameters: dose 10 mg/kg, route intraperitoneal; settings: in vivo, 216 h
[21] = Anticancer activity against […] xenografted in Swiss albino mouse liquid tumor model assessed as packed cell volume at 10 mg/kg, ip qd for 9 days measured after 14 days by trypan blue staining (reference value: 2.75 +/- 0.49 mm); format: functional, Ehrlich; settings: route intraperitoneal; procedure, shortened: as §2
[22] = Anticancer activity against […] xenografted in Swiss albino mouse liquid tumor model assessed as tumor volume at 5 mg/kg, ip qd for 9 days measured after 14 days (reference value: 12.1 +/- 0.89 mL); format: functional, Ehrlich; settings: route intraperitoneal; procedure, shortened: as §2
[23] = Anticancer activity against […] xenografted in Swiss albino mouse liquid tumor model assessed as viable tumor cells per 10^7 cells at 10 mg/kg, ip qd for 9 days measured after 14 days by trypan blue staining (reference value: 6.39 +/- 0.51 10^7/mL); format: functional, Ehrlich; settings: route intraperitoneal; procedure, shortened: as §2
Mus musculus [24] = test: Toxicity in human EAC cells xenografted Swiss albino mouse liquid tumor model assessed as change in monocytes cell count at 10 mg/kg, ip qd for 9 days (reference value: 2.4 +/- 0.12 %); format: organism-based, Ehrlich; parameters: dose 10 mg/kg, route intraperitoneal; settings: in vivo, 216 h
Mus musculus [25] = test: Toxicity in human EAC cells xenografted Swiss albino mouse liquid tumor model assessed as change in neutrophil cell count at 5 mg/kg, ip qd for 9 days (reference value: 73 +/- 1.25 %); format: organism-based, Ehrlich; parameters: dose 5 mg/kg, route intraperitoneal; settings: in vivo, 216 h

COc1ccc(-c2c[n+]([O-])c3c(C)noc3c2C(c2ccccc2)c2c(-c3ccc(OC)cc3)c[n+]([O-])c3c(C)noc23)cc1 gave an IC50 (MCF7) of 46 µg/mL (≈ 76.5 µM), an IC50 [1] of 41.7 µg/mL (≈ 69.4 µM) and an IC50 (HeLa) of 47.9 µg/mL (≈ 79.8 µM).

Work on Cc1noc2c(C(c3ccccc3)c3c(-c4ccccc4)c[n+]([O-])c4c(C)noc34)c(-c3ccccc3)c[n+]([O-])c12 yielded an Activity [2] of 10.41 g, an Activity [3] of 4.5 mL and an IC50 (MCF7) of 31.9 µg/mL (≈ 59 µM). For the same compound, the Activity (Mus musculus [4]) was 49%, the Activity (Mus musculus [5]) was 13.92 ×10³ /mm3 and the Activity (Mus musculus [6]) was 9.3 mg. For the same compound, the IC50 [1] was 26.6 µg/mL (≈ 49.2 µM), the Activity [7] was 1.25 mm and the Activity [8] was 19.7%. For the same compound, the Activity [9] was 61.31%, the Activity [10] was 7.7 g and the MST [11] was 16.4 days. For the same compound, the Activity (Mus musculus [12]) was 2%, the Activity (Mus musculus [13]) was 8.08 mg and the Activity (Mus musculus [14]) was 3.02 million/mm3. It also gave an MST [15] of 22.1 days, an Activity (Mus musculus [16]) of 31% and an Activity [17] of 4.05 ×10⁷ /ml. The IC50 (HeLa) was 28.6 µg/mL (≈ 52.9 µM), the Activity (Mus musculus [18]) was 18.48 ×10³ /mm3 and the Activity (Mus musculus [19]) was 3.88 million/mm3. For the same compound, the Activity (Mus musculus [20]) was 39%, the Activity [21] was 0.94 mm and the Activity [22] was 7.61 mL. The Activity [23] was 3.27 ×10⁷ /ml, the Activity (Mus musculus [24]) was 1.6% and the Activity (Mus musculus [25]) was 54%.

For Cc1ccccc1C(c1c(-c2ccccc2)c[n+]([O-])c2c(C)noc12)c1c(-c2ccccc2)c[n+]([O-])c2c(C)noc12, the IC50 (MCF7) was 60.7 µg/mL (≈ 109 µM), the IC50 [1] was 65.1 µg/mL (≈ 117 µM) and the IC50 (HeLa) was 62.4 µg/mL (≈ 113 µM).

In the case of COc1ccccc1C(c1c(-c2ccccc2)c[n+]([O-])c2c(C)noc12)c1c(-c2ccccc2)c[n+]([O-])c2c(C)noc12, the IC50 (MCF7) was 57.3 µg/mL (≈ 101 µM), the IC50 [1] was 51.8 µg/mL (≈ 90.9 µM) and the IC50 (HeLa) was 65.5 µg/mL (≈ 115 µM).

Cc1noc2c(C(c3ccccc3Cl)c3c(-c4ccccc4)c[n+]([O-])c4c(C)noc34)c(-c3ccccc3)c[n+]([O-])c12 gave an IC50 (MCF7) of 72.1 µg/mL (≈ 125 µM), an IC50 [1] of 70.4 µg/mL (≈ 122 µM) and an IC50 (HeLa) of 79 µg/mL (≈ 137 µM).

For Cc1noc2c(C(c3ccc(Cl)cc3)c3c(-c4ccccc4)c[n+]([O-])c4c(C)noc34)c(-c3ccccc3)c[n+]([O-])c12, the IC50 (MCF7) was 74.3 µg/mL (≈ 129 µM), the IC50 [1] was 60.6 µg/mL (≈ 105 µM) and the IC50 (HeLa) was 70.7 µg/mL (≈ 123 µM).

In the case of Cc1ccc(-c2c[n+]([O-])c3c(C)noc3c2C(c2ccccc2)c2c(-c3ccc(C)cc3)c[n+]([O-])c3c(C)noc23)cc1, the IC50 (MCF7) was 44.3 µg/mL (≈ 77.9 µM), the IC50 [1] was 48.4 µg/mL (≈ 85.2 µM) and the IC50 (HeLa) was 42 µg/mL (≈ 73.9 µM).

Work on Cc1noc2c(C(c3ccccc3)c3c(-c4ccccc4O)c[n+]([O-])c4c(C)noc34)c(-c3ccccc3O)c[n+]([O-])c12 yielded an Activity [2] of 11 g, an Activity [3] of 8.29 mL and an IC50 (MCF7) of 33.5 µg/mL (≈ 58.6 µM). It also gave an Activity (Mus musculus [4]) of 40%, an Activity (Mus musculus [5]) of 18.8 ×10³ /mm3 and an Activity (Mus musculus [6]) of 7.02 mg. For the same compound, the IC50 [1] was 36.3 µg/mL (≈ 63.4 µM), the Activity [7] was 2.13 mm and the Activity [8] was 8.02%. It also gave an Activity [9] of 31.38%, an Activity [10] of 8.89 g and an MST [11] of 14.8 days. The Activity (Mus musculus [12]) was 2.3%, the Activity (Mus musculus [13]) was 5.96 mg and the Activity (Mus musculus [14]) was 2.72 million/mm3. For the same compound, the MST [15] was 18 days, the Activity (Mus musculus [16]) was 26% and the Activity [17] was 5.21 ×10⁷ /ml. It also gave an IC50 (HeLa) of 32.8 µg/mL (≈ 57.3 µM), an Activity (Mus musculus [18]) of 19.9 ×10³ /mm3 and an Activity (Mus musculus [19]) of 3.3 million/mm3. It also gave an Activity (Mus musculus [20]) of 51%, an Activity [21] of 1.69 mm and an Activity [22] of 10.69 mL. It also gave an Activity [23] of 4.07 ×10⁷ /ml, an Activity (Mus musculus [24]) of 1.9% and an Activity (Mus musculus [25]) of 65%.

Cc1noc2c(C(c3ccccc3)c3c(-c4ccc(Cl)cc4)c[n+]([O-])c4c(C)noc34)c(-c3ccc(Cl)cc3)c[n+]([O-])c12 showed an IC50 (MCF7) of 79 µg/mL (≈ 130 µM), an IC50 [1] of 78.3 µg/mL (≈ 129 µM) and an IC50 (HeLa) of 70.2 µg/mL (≈ 115 µM).

Work on Cc1noc2c(C(c3ccccc3)c3c(-c4ccc([N+](=O)[O-])cc4)c[n+]([O-])c4c(C)noc34)c(-c3ccc([N+](=O)[O-])cc3)c[n+]([O-])c12 yielded an IC50 (MCF7) of 76.2 µg/mL (≈ 121 µM), an IC50 [1] of 75.5 µg/mL (≈ 120 µM) and an IC50 (HeLa) of 80 µg/mL (≈ 127 µM).
